One assay relates to Bel-7402. The experiment in a line: Cytotoxicity against human Bel7402 cells after 72 hrs by MTT assay. The class given is functional, cell-based. The note with it: Bel-7402, 72 h. The procedure, abridged: (§1)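 Human tumour cells plated 24 h ahead, then exposed continuously to a range of compound concentrations for 72 h. Viability read by MTT. Adriamycin served as positive control. IC50 is the concentration giving 50% inhibition of control growth. Three independent experiments, each in triplicate.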
A general note: Tetrazolium dyes change colour on reduction, which living cells bring about.

The subject of the next assay is A549. The experiment in a line: Cytotoxicity against human A549 cells after 72 hrs by MTT assay. The class given is functional, cell-based. As to conditions: A549, 72 h. The procedure, abridged: (§2)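 Human tumour cells plated 24 h ahead, then exposed continuously to a range of compound concentrations for 72 h. Viability read by MTT. Adriamycin served as positive control. Three independent experiments, each in triplicate.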

A further assay has as its system HeLa. Kind of assay: Cytotoxicity against human HeLa cells after 72 hrs by MTT assay. In kind it is functional, cell-based. The method, boiled down: as §1
The subject of the next assay is K562. Kind of assay: Cytotoxicity against human K562 cells after 72 hrs by MTT assay. As to conditions: K562, 72 h. The class given is functional, cell-based. The procedure, abridged:
as §2

In assay [1] the target is Hepatocyte growth factor receptor (Homo sapiens) (UniProt P08581). The experiment in a line: Inhibition of c-Met (unknown origin) at 1 uM after 60 mins by ELISA relative to control. The procedure, abridged:
(§3)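 ELISA tyrosine kinase assay. Compounds added in DMSO (1% v/v), which was also the negative control; SU11274 (1 μM) was the positive control. Reaction run 60 min at 37 °C. pTyr detected by PY99 plus HRP anti-mouse IgG (30 min, 37 °C), developed with OPD/H2O2, read at 490 nm. Percent inhibition calculated.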

Assay [2] has the same target. The experiment in a line: Inhibition of c-Met (unknown origin) at 10 uM after 60 mins by ELISA relative to control. The procedure, abridged: as §3

Our source for the IC50 and inhibition values is ChEMBL document CHEMBL2331122, “Cytotoxic polyketide derivatives from the South China Sea sponge Plakortis simplex” (J Nat Prod, 2013).

Structures can show the parent of a compound that is named as a salt.

As a reminder, the IC50 is the midpoint of a concentration-inhibition curve. A low value points to greater potency. Broadly, the inhibition is the drop in the measured response relative to a control, in per cent. A lower inhibition goes with little suppression.

Hepatocyte growth factor receptor (Homo sapiens), sequence (P08581 whole entry): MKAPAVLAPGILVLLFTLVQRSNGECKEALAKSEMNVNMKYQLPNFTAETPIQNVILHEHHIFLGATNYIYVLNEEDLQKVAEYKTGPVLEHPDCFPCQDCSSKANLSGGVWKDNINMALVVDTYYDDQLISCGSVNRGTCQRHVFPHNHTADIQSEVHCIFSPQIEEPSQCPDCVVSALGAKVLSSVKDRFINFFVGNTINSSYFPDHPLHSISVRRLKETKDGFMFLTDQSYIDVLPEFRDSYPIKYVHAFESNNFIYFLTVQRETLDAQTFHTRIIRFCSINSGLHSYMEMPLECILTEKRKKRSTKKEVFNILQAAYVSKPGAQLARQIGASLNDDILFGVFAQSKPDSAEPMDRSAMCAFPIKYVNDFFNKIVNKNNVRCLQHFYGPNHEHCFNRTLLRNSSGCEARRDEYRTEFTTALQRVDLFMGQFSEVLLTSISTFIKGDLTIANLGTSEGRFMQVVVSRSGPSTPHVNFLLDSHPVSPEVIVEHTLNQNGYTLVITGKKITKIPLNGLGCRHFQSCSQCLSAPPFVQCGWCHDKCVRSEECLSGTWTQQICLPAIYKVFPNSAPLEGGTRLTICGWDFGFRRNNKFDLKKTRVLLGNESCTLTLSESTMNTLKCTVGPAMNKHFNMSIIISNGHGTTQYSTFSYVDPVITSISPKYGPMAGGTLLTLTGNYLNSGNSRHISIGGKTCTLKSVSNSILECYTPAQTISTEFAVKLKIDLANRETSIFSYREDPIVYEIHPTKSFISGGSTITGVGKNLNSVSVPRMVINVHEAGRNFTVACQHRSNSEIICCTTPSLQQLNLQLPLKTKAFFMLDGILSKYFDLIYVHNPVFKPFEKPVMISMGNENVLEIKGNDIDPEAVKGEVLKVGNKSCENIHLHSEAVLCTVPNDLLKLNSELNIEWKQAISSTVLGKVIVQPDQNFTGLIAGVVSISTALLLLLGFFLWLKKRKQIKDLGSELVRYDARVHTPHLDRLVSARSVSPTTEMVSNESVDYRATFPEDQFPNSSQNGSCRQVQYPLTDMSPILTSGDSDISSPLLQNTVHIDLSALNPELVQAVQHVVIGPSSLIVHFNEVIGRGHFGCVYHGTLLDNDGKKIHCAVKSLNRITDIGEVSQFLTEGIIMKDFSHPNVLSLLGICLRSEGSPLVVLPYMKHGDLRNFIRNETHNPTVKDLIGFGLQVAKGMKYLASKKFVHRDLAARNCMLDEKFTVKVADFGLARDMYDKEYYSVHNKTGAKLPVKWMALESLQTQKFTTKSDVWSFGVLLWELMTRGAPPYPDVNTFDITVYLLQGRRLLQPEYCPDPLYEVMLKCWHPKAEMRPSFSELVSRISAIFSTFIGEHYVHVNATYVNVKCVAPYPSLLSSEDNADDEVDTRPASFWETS

In the case of `CCCCC(C)C/C(=C\[C@@]1(CC)OC(=O)C[C@@H]1O)CC` (some centres not stated) [SIMPLEXOLIDE B], the IC50 with Bel-7402 was > 100 µM; in the assay with A549, > 100 µM; with HeLa, 4.7 µM; with K562, 2.2 µM.

Turning to `CCC[C@@H]1[C@@H](C)C[C@](O)(CC)[C@H]1[C@]1(CC)OC(=O)C[C@@H]1O` [SIMPLEXTONE D], the IC50 was > 100 µM with Bel-7402, > 100 µM in the assay with A549, > 50 µM in the assay with HeLa and > 100 µM in the assay with K562.

Consider `CCCCC(C)CC(O)(/C=C(/CC)[C@@H](O)CC(=O)OC)CC` (some centres not stated) [WOODYLIDE A], for which the concentration for half-maximal inhibition (IC50) in the assay on Bel-7402 is > 100 µM; in the assay with A549, 29.3 µM; in the assay on HeLa, 15.5 µM; in the assay on K562 it was 23.8 µM.

As for `CCCCC(C)C[C@]1(CC)O[C@H]1[C@]1(CC)C=CC(=O)O1` (some centres not stated) [PLAKORTOXIDE A], the IC50 in the assay with Bel-7402 was > 100 µM; in the assay on A549, > 100 µM; in the assay with HeLa, 31.5 µM; in the assay with K562, > 50 µM.

Regarding `CCCC[C@H](CC)C[C@]1(CC)C=C(CC)/C(=C/C(=O)OC)O1`, the IC50 in the assay with Bel-7402 is > 100 µM; in the assay on A549, > 100 µM; with HeLa, 4.2 µM; with K562, 5.3 µM.

In the case of `CC/C=C/[C@H]1C[C@](O)(CC)[C@@H]([C@]2(CC)OC(=O)C[C@@H]2O)[C@@H]1C` [SIMPLEXTONE C], the IC50 is > 100 µM in the assay with Bel-7402, 40.4 µM in the assay with A549, 29 µM with HeLa and 19.4 µM in the assay with K562. The inhibition in assay [1] was found to be 34.3%; in assay [2] it was 57.4%.

Consider `CCCCC(CC)CC(O)(/C=C(/CC)[C@@H](O)CC(=O)OC)CC` (some centres not stated) [WOODYLIDE B], for which the concentration for half-maximal inhibition (IC50) in the assay with Bel-7402 was > 100 µM; in the assay on A549 it was 23.6 µM; in the assay with HeLa it was 15.9 µM; with K562 it was 20 µM.

In turn, `COc1cccc2c1C(=O)c1c(O)c3c(c(O)c1C2=O)C[C@@](O)(C(=O)CO)C[C@@H]3O[C@H]1C[C@H](N)[C@H](O)[C@H](C)O1` [DOXORUBICIN HYDROCHLORIDE] registered a half-inhibitory concentration (IC50) in the assay with HeLa of 0.6 µM.

On to `CCCCC(C)Cc1cc(CC)c(CC(=O)O)o1` (configuration not stated) [PLAKORSIN D], for which the IC50 in the assay with Bel-7402, with A549, in the assay on HeLa and in the assay with K562 was > 100 µM each time.

For the compound `CCCCC(C)C/C(=C/[C@@]1(CC)OC(=O)C[C@@H]1O)CC` (some centres not stated) [SIMPLEXOLIDE E], the IC50 in the assay with Bel-7402 was > 100 µM; in the assay on A549 it was > 100 µM; with HeLa, 31.2 µM; with K562, 49.2 µM.

For the compound `CCCCC(CC)C[C@]1(CC)O[C@H]1[C@]1(CC)C=CC(=O)O1` (some centres not stated) [PLAKORTOXIDE B], the IC50 was > 100 µM in the assay with Bel-7402, > 100 µM in the assay with A549, > 50 µM with HeLa and > 100 µM in the assay with K562.

Regarding `CC/C=C/[C@H](CC)C[C@]1(CC)C=C(CC)/C(=C/C(=O)OC)O1`, the half-maximal inhibitory concentration (IC50) is > 100 µM in the assay on Bel-7402, > 100 µM in the assay on A549, 2.6 µM with HeLa and 0.8 µM with K562.
